Compound activity: PubChem BioAssay, several laboratories
APOBEC3A inh – APOBEC3A ssDNA deaminase inhibitors, primary screen, selectivity assay for APOBEC3G inhibitor project, biochemical, FAM/TAMRA oligo cleavage fluorescence; inhibition, % at 20 µM; recombinant A3A, FAM/TAMRA ssDNA deamination fluorescence; 0.41% of 330,000 active;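 active = at least 40% inhibition at 20 µM here, with at most 30% in a related deaminase screen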;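 note: plate controls were A3A with DMSO for no effect and wells lacking A3A enzyme for full effect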
Target sequence (P31941 whole entry, looked up): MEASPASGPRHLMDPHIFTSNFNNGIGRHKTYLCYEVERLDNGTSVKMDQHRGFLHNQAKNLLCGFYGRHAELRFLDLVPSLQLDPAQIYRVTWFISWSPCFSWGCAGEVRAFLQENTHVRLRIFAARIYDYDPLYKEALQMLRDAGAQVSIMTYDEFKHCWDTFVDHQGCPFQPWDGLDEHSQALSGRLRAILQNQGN
Keap1 Nrf2 FP – Keap1-Nrf2 protein-protein interaction inhibitors, primary screen, biochemical, fluorescence polarization, single point; 0.15% of 340,000 active; inhibition, % at 9.4 µM; Kelch-like ECH-associated protein 1 (Homo sapiens), Q14145; Keap1 Kelch-Nrf2 peptide fluorescence polarization, 1536-well; in the data active = inhibition above about 12%;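 note: human Keap1 Kelch domain with fluorescein labeled Nrf2 9mer peptide probe; 0% = neutral control wells and 100% = peptide positive control; higher means more block of Keap1 binding to Nrf2 peptide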
A3G deaminase – APOBEC3G DNA deaminase inhibitors, primary screen, biochemical, fluorescence, single-stranded DNA substrate, uHTS; DNA dC->dU-editing enzyme APOBEC-3G (Homo sapiens), Q9HC16; recombinant A3G, ssDNA deamination FAM/TAMRA fluorescence; inhibition, % at 20 µM; 0.28% of 330,000 active;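 active = inhibition of at least 40% at 20 µM, with no more than 30% in the related APOBEC3A deaminase screen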;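 note: plate controls were DMSO wells with A3G for no effect and wells lacking A3G enzyme for full effect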
Target sequence (Q9HC16 whole entry, looked up): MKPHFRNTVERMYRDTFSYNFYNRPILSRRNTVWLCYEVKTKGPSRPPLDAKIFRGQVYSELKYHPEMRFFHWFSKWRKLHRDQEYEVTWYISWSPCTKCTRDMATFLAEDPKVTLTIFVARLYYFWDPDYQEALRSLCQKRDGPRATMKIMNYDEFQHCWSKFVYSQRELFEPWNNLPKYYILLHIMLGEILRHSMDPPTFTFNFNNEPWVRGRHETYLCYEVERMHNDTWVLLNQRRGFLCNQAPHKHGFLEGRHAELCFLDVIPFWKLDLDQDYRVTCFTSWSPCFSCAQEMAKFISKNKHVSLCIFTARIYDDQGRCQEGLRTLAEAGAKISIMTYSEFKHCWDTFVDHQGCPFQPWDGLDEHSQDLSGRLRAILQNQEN
LANA DNA inh – inhibitors of KSHV C-LANA binding to DNA, primary screen, biochemical, fluorescence polarization, FAM-LBS DNA, MBP-C-LANA, single point; 0.078% of 340,000 active; inhibition, % at 9 µM;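 active = highest replicate inhibition at or above 60% at 9 µM, even if other replicates fall short; inactive = all replicates below 60% inhibition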;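 note: 0% = neutral control wells and 100% = 4 µM acridine orange control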
CAL PDZ FP-1 – CAL PDZ peptide-binding inhibitors, primary screen, biochemical, fluorescence polarization, Cer-tagged CAL PDZ, HTS; purified CAL PDZ, TMR-peptide fluorescence polarization, 1 h; inhibition, % at 20 µM; AID 504414, 2011; 0.02% of 330,000 active;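 active = highest replicate inhibition of at least 40%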;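 note: plate controls were DMSO neutral control wells for no effect and unlabeled competitor peptide control wells for full effect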
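Read-out basis: mP drop reported as inhibition | Assay system: Tagged CAL PDZ protein CerCALP, purified | Benchmarks: Unlabelled peptide for full inhibition, DMSO wells as neutral | Schedule: 1 h incubation at room temperature before polarization reading | Buffer or medium: Sodium phosphate/NaCl buffer pH 7.4 with TCEP, IgG, Thesit | Doses: Single point, 20 µM | Measured by: Fluorescence polarization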
CAL PDZ FP-2 – untagged CAL PDZ binding inhibitors, primary screen, biochemical, fluorescence polarization, HTS. purified CAL PDZ, TMR-peptide fluorescence polarization, 1 h. inhibition, % at 24.9 µM. 0.92% of 300,000 active. Golgi-associated PDZ and coiled-coil motif-containing protein (Homo sapiens), Q9HD26;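 active = mean inhibition of at least 30% with at least half of replicates also reaching 30%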;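 note: 0% = DMSO neutral control and 100% = excess unlabeled competitor peptide PRC23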
Keap1 TSA – Keap1 Kelch domain binders by thermal stabilisation, dose response, biophysical, thermal shift, RT-PCR instrument, cherry-pick; AID 651823, 2012; delta Tm; hits give high values; 8% of 400 active; shares compounds with Keap1 Nrf2 FP; max delta Tm, degrees C; in the data active = max delta Tm above about 0.48 degrees C
Sypro dye melt – Sypro Orange dye melt without protein, dose response, artefact control for Keap1-Nrf2 interaction inhibitor project, biochemical, thermal shift counterscreen, cherry-pick. 140 tested, under 10 active. AID 651858, 2012. delta Tm, degrees C (concentration not given with the values). shares compounds with Keap1 Nrf2 FP. Sypro Orange dye-only thermal melt, no protein, delta Tm; top dose 26 µM;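 active = at highest dose tested, delta Tm positive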
* marks the source's active call; other numbers are inactive results. A selection: hits, their analogues and other compounds. The true share with any hit is near 1.7%.

CCOC(=O)c1c(NC(=O)CN2CCN(S(=O)(=O)c3cc(Cl)ccc3Cl)CC2)sc(C(=O)N(C)C)c1C was read as Keap1 Nrf2 FP 27*, LANA DNA inh 17, CAL PDZ FP-1 -3 and Keap1 TSA -0.11.
CC(C)(C)NC(=O)CSc1nnc(-c2c[nH]c3ccccc23)o1 was read as APOBEC3A inh 1, Keap1 Nrf2 FP 3, A3G deaminase 5, LANA DNA inh 1, CAL PDZ FP-1 -2 and CAL PDZ FP-2 -4.
`COc1ccc(Br)cc1CNCC1CCCO1` (centres undefined) gave APOBEC3A inh 0, Keap1 Nrf2 FP 36*, A3G deaminase -1, LANA DNA inh 19, CAL PDZ FP-1 -1 and Keap1 TSA -0.18.
`S=c1[nH]nc(-c2cccnc2)n1/N=C/c1ccco1` gave APOBEC3A inh -1, Keap1 Nrf2 FP 2, A3G deaminase 36, LANA DNA inh 2, CAL PDZ FP-1 -1 and CAL PDZ FP-2 -2.
For COc1cc(CCC(=O)NNC(=O)c2ccc(C)cc2)cc(OC)c1OC the results were APOBEC3A inh 1, Keap1 Nrf2 FP -1, A3G deaminase -6, LANA DNA inh -1, CAL PDZ FP-1 -3 and CAL PDZ FP-2 -3.
`CC1=C(C(=O)NC2CC(C)(C)Cc3c2cnn3-c2cccc(F)c2)OCCO1` (centres undefined) gave APOBEC3A inh -2, Keap1 Nrf2 FP 1, A3G deaminase -3, LANA DNA inh -10, CAL PDZ FP-1 -2 and CAL PDZ FP-2 0.
Screening CC(C)N=C(NS(=O)(=O)c1ccccc1)C(Cl)(Cl)Cl returned APOBEC3A inh -3, Keap1 Nrf2 FP -2, A3G deaminase -6, LANA DNA inh -1 and CAL PDZ FP-1 0.
`CCN(CC)S(=O)(=O)c1ccc(C(=O)OCCN2C(=O)c3cccc4c(N5CCOCC5)ccc(c34)C2=O)cc1` gave APOBEC3A inh -1, Keap1 Nrf2 FP 27*, A3G deaminase -5, LANA DNA inh 31, CAL PDZ FP-1 0 and Keap1 TSA 0.07.
`Cc1cc(=O)c2c([nH]1)c(C)cc1[nH]c(C)c(C)c12` gave APOBEC3A inh -4, Keap1 Nrf2 FP 25*, A3G deaminase -4, LANA DNA inh 51, CAL PDZ FP-1 0, Keap1 TSA -0.16 and Sypro dye melt -26.
CCCc1nc2oc3cc(OC)ccc3c(=O)c2c(=O)n1Cc1ccco1 was read as APOBEC3A inh 17, Keap1 Nrf2 FP 14*, A3G deaminase 18, LANA DNA inh 0, CAL PDZ FP-1 -3, CAL PDZ FP-2 0 and Keap1 TSA -0.19.
`Cc1ccc(O)c(C(=O)c2cnc3c(c2)c(C)nn3-c2ccccc2)c1` gave APOBEC3A inh 3, Keap1 Nrf2 FP 23*, A3G deaminase -2, LANA DNA inh 1, CAL PDZ FP-1 -1, CAL PDZ FP-2 -4, Keap1 TSA -0.1 and Sypro dye melt -28.
Screening O=C(CCN1C(=O)/C(=C/c2ccco2)SC1=S)Nc1ccc(O)cc1C(=O)O returned APOBEC3A inh 78, Keap1 Nrf2 FP 13*, A3G deaminase 42, LANA DNA inh 63*, CAL PDZ FP-2 -4 and Keap1 TSA 0.29.
COc1ccc(C(=O)Nc2ccncc2)c(OC)c1 was read as APOBEC3A inh -5, Keap1 Nrf2 FP -2, A3G deaminase -5, LANA DNA inh 0, CAL PDZ FP-1 0 and CAL PDZ FP-2 -6.
Screening Nc1cccc2cc(S(=O)(=O)O)ccc12 returned Keap1 Nrf2 FP 15*, LANA DNA inh 73*, CAL PDZ FP-1 -1, CAL PDZ FP-2 -7 and Keap1 TSA 0.24.
Screening Cc1ccc2oc(=O)c3cnn(CC(=O)NCCC(C)C)c3c2c1 returned APOBEC3A inh -3, Keap1 Nrf2 FP 31*, A3G deaminase 1, LANA DNA inh 0, CAL PDZ FP-1 2, CAL PDZ FP-2 -2, Keap1 TSA -0.17 and Sypro dye melt -26.
O=C(CCNC(=O)C1CCN(S(=O)(=O)c2ccccc2)CC1)Nc1cccc(C(F)(F)F)c1 was read as APOBEC3A inh 2, Keap1 Nrf2 FP 3, A3G deaminase -1, LANA DNA inh 0, CAL PDZ FP-1 -1 and CAL PDZ FP-2 2.
Screening CCCCOc1ccc(/C=C2/Sc3ccccc3C2=O)cc1 returned APOBEC3A inh -2, Keap1 Nrf2 FP 13*, A3G deaminase -5, LANA DNA inh 0, CAL PDZ FP-1 -2, CAL PDZ FP-2 0 and Keap1 TSA -0.12.
For COc1ccc(OC)c(NC(=O)c2ccc3c(c2)OCO3)c1 the results were APOBEC3A inh -8, Keap1 Nrf2 FP -2, A3G deaminase -6, LANA DNA inh 3, CAL PDZ FP-1 -1 and CAL PDZ FP-2 -1.
`N#CC1=C(N)Oc2ccc3ccc(O)cc3c2C1c1ccsc1` (centres undefined) gave Keap1 Nrf2 FP 17*, LANA DNA inh 87*, CAL PDZ FP-1 -1, CAL PDZ FP-2 -2 and Keap1 TSA -0.12.
For O=C(Nc1ccccc1Br)C1CCN(S(=O)(=O)c2cccs2)CC1 the results were APOBEC3A inh -3, Keap1 Nrf2 FP -2, A3G deaminase -5, LANA DNA inh -1, CAL PDZ FP-1 0 and CAL PDZ FP-2 -5.
CCc1cc(C(=O)c2ccc(OC)cc2)c(N)s1 was read as APOBEC3A inh -6, Keap1 Nrf2 FP 26*, A3G deaminase -13, LANA DNA inh 10, CAL PDZ FP-1 0 and Keap1 TSA -0.18.
